RAD52 inh: inhibitors of human RAD52 DNA annealing; inhibition, % at 18.7 µM; P43351; recombinant RAD52 DNA annealing, FRET fluorescence; hit rate 0.46% among 360,000; AID 651710;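 active = every replicate showing at least 50% inhibition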
RAD54 inh: inhibitors of human RAD54 branch migration | Q92698 | hit rate 0.14% among 360,000 | inhibition, % at 10.4 µM | AID 602329 | RAD54 Holliday junction branch migration, FAM/BHQ fluorescence;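 active = mean normalized replicate activity at least 40 and at least half of replicates scoring 40 or more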;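 also: inhibitors cause a drop in the FAM fluorescence signal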
MLL AF4-AF9 inh: blocks AF4 peptide binding to human AF9. P42568. inhibition, % at 10 µM. hit rate 0.47% among 350,000. AlphaScreen, biotin-AF4 peptide binding to FLAG-AF9. AID 651704;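 active = every replicate reaching a set inhibition limit, whatever the replicate mean, cut at about 25% in these data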
Target sequence (P42568 whole entry, looked up): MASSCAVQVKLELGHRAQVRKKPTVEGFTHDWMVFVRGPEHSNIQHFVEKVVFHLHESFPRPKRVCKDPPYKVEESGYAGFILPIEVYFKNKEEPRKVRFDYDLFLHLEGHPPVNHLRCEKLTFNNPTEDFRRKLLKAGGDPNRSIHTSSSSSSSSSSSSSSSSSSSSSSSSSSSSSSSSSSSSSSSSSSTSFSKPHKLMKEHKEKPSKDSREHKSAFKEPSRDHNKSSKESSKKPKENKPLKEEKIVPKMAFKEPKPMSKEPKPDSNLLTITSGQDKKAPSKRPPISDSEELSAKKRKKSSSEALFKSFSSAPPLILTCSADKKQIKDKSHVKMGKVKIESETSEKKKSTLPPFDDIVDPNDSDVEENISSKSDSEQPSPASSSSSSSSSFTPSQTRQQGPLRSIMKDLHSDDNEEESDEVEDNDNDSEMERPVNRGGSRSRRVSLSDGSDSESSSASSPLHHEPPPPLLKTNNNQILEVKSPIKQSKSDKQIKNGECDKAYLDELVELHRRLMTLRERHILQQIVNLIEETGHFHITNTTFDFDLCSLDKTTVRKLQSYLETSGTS
Casp6 inh: inhibitors of human caspase-6. P55212. inhibition, % at 12.5 µM. hit rate 0.53% among 350,000. purified caspase-6, Z-VEID-R110 cleavage fluorescence;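 active = mean inhibition across replicates at least about 35%, with every replicate also reaching that limit, limit read from the data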
Xi reactivation: X-chromosome reactivation activator | XiGFP mouse fibroblasts, % GFP-positive cells imaging, 3 d; cells co-treated with 5-aza-dC sensitizer; scaled so ellipticine positive control = 100% | activation, % at 7.58 µM | hit rate 0.055% among 360,000;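 active = mean normalized replicate activation at least 10% and every replicate at or above 10%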
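Assay system: SV40-immortalized XiGFP fibroblast cells, line 68-5-11; buffer or medium: DMEM plus 5-aza-dC sensitizer; compound: one concentration, pinned; timing: compounds 3 days, fix/stain 15 min at room temperature; benchmarks: positive control ellipticine, 6 µM final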
S100A4 MyoIIA: S100A4-myosin IIA interaction inhibition | P26447 | S100A4/TAMRA-MyoIIA peptide fluorescence polarization | inhibition, % at 10.7 µM | hit rate 0.14% among 360,000;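 active = mean inhibition of at least 70% across replicates, with every replicate also reaching that level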
Target sequence (P26447 whole entry, looked up): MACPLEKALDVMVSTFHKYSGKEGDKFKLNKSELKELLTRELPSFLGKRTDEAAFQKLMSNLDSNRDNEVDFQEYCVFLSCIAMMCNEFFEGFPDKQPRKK
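Test system: S100A4 monomer protein. Medium: HEPES buffer with Ca2+, pH 7.2. Reagent: fluorescent myosin IIA peptide, 5 nM. Compound dosing: single-point compound testing. Timing: 5 min between mix addition and reading. Benchmarks: DMSO neutral and TFP positive wells.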
Each line names hits and unclear results; the compound was inactive in the other large screens. Hits are enriched below; roughly 1.3% of the tested compounds scored in any of these assays.

O=C(N/N=C/c1cccc(O)c1)c1csc2ccccc12	none (no result: RAD52 inh, MLL AF4-AF9 inh, Casp6 inh, Xi reactivation, S100A4 MyoIIA)
COc1ccc(-c2nc(C#N)c(N3CCCCCC3)o2)cc1OC	MLL AF4-AF9 inh 27.3 (no result: RAD54 inh, Xi reactivation)
CCCCn1c(N)c(N(CCOC)C(=O)COC(=O)c2cc(CCC)c(C)s2)c(=O)[nH]c1=O	MLL AF4-AF9 inh 41 (no result: RAD54 inh)
COc1ccc2c3c(n(C)c2c1)[C@@H](CO)N(C(=O)Nc1ccccc1F)CC31CN(C(C)=O)C1	none (no result: RAD54 inh, Casp6 inh)
COc1ccc(NC(=O)N(C)C[C@H]2OCCCC[C@@H](C)Oc3ccc(NC(=O)NC4CCCCC4)cc3C(=O)N([C@H](C)CO)C[C@@H]2C)cc1	S100A4 MyoIIA 134
Oc1c(N=Nc2nn[nH]n2)ccc2ccccc12	Casp6 inh 94 (no result: RAD54 inh)
Cc1ccc2c(c1)N(CCC(=O)NCCCN1CCCC1)C(=O)CO2	none
COc1cccc(NC(=O)N[C@H]2C=C[C@H](CC(=O)NCc3ccncn3)O[C@@H]2CO)c1	none
COc1ccc2c3c(n(C)c2c1)[C@H](CO)N(C(=O)CN1CCOCC1)CC31CCN(C(=O)CC2CC2)CC1	none (no result: RAD52 inh, RAD54 inh, MLL AF4-AF9 inh, Casp6 inh, S100A4 MyoIIA)
O=C1N[C@@H](Cc2ccccc2)COCc2cn(nn2)CC[C@@H]1Cc1ccc(-c2ccccc2)cc1	none (no result: RAD52 inh, RAD54 inh, MLL AF4-AF9 inh, Casp6 inh, S100A4 MyoIIA)
Cc1c(Cl)c(C(F)F)nn1CC(=O)NC1C(=O)N2C(C(=O)O)=C(CSc3nnnn3C)CSC12 (stereo not given)	Casp6 inh 38 (no result: RAD54 inh)
COC(=O)C1=COC(OC2OC(CO)C(O)C(O)C2O)C2C1C=CC2(O)CO (stereo not given)	Casp6 inh 48 (no result: Xi reactivation)
COCC(=O)N(C)C[C@H]1Oc2cc(-c3ccc(C#N)cc3)ccc2S(=O)(=O)N([C@H](C)CO)C[C@H]1C	none
CN1c2ccc(-c3ccccc3)cc2[C@@H]2[C@@H](CCN2C(=O)NC2CCCCC2)[C@@H]1CO	none (no result: RAD54 inh)
C[C@H]1CN([C@@H](C)CO)C(=O)c2cc(NC(=O)NC3CCCCC3)ccc2O[C@@H]1CN(C)C(=O)Nc1ccccc1	S100A4 MyoIIA 157
O=C(NCCN1CCOCC1)c1ccc([N+](=O)[O-])cc1[N+](=O)[O-]	none (no result: RAD52 inh, MLL AF4-AF9 inh, Casp6 inh, Xi reactivation, S100A4 MyoIIA)
O=C1CCCC2=C1C(c1ccc(Br)cc1)c1c([nH]c(=S)[nH]c1=O)N2 (stereo not given)	none (no result: RAD52 inh, MLL AF4-AF9 inh, Casp6 inh, Xi reactivation, S100A4 MyoIIA)
CC1=NN(c2ccc(Cl)c(C(=O)O)c2)C(=O)/C1=C\c1ccc(-c2ccc(C(=O)O)cc2)o1	Casp6 inh 54 (no result: RAD54 inh)
C[C@@H]1CN([C@H](C)CO)S(=O)(=O)c2ccc(C3=CCCCC3)cc2O[C@@H]1CN(C)Cc1ccccc1	S100A4 MyoIIA 79
COc1ccc(S(=O)(=O)N(C)C[C@@H]2Oc3ccc(NS(=O)(=O)c4ccccc4)cc3CC(=O)N([C@@H](C)CO)C[C@H]2C)cc1	none
CCS(=O)(=O)N1CCC2(CC1)CN(Cc1ccc3c(c1)OCO3)[C@@H](CO)c1[nH]c3cc(OC)ccc3c12	none (no result: RAD54 inh)
O=C1O[C@@H](c2ccccc2)[C@@H](c2ccccc2)N2[C@@H](c3ccc(OCCO)cc3)[C@]3(C(=O)Nc4ccc(C#CCCO)cc43)[C@@H](C(=O)N3CCN(c4ncccn4)CC3)[C@H]12	RAD52 inh 51.9 (no result: Xi reactivation)
Cc1nc(Cc2nnc(SCC(=O)Nc3c(C)cccc3C)o2)cs1	none (no result: RAD54 inh)
COc1ccc(N=Nc2ccc3ccccc3c2)c(O)c1	none
C[C@@H]1CCCCO[C@@H](CN(C)Cc2ccccc2)[C@@H](C)CN([C@@H](C)CO)C(=O)c2cc(NC(=O)CCCN(C)C)ccc2O1	none
O=C(c1ccco1)c1coc2c1cc(O)c1ccccc12	Casp6 inh 47
CCOC(=O)c1c(-n2c(C)cc(C=O)c2C)sc2c1CCCC2	none (no result: RAD54 inh, Xi reactivation)
CCC(=O)N1C[C@H](O)COC[C@H]2O[C@H](CC(=O)NCc3cc(F)cc(F)c3)CC[C@@H]21	S100A4 MyoIIA 88
COc1ccc(CNC(=O)c2cc(C3CC3)nc3c2cnn3C(C)C)cc1	MLL AF4-AF9 inh 32.3
NC(=O)Cn1cc(C(=O)C(=O)N2CCOCC2)c2ccccc21	Casp6 inh 45
O=C(O)C1=C2C(=O)Nc3cccc(c32)C2(C1)C(=O)Nc1ccccc12 (stereo not given)	Casp6 inh 60.1
CN1CCN(C(=O)c2cc3c(c(-c4cccc(-c5cc6ccccc6o5)c4)n2)[C@H](CCO)N(S(=O)C(C)(C)C)C3)CC1 (stereo not given in full)	none
Cc1noc(C)c1S(=O)(=O)N(C)C[C@H]1Oc2ccc(N(C)C)cc2CC(=O)N([C@H](C)CO)C[C@H]1C	S100A4 MyoIIA 129.3 (no result: MLL AF4-AF9 inh, Casp6 inh)
C[C@H]1CCCCO[C@@H](CN(C)S(=O)(=O)c2cccs2)[C@@H](C)CN([C@@H](C)CO)C(=O)c2cc(N(C)C)ccc2O1	none (no result: RAD52 inh, RAD54 inh, MLL AF4-AF9 inh, Casp6 inh, S100A4 MyoIIA)
CCC(C(=O)NCCCN1CCN(C)CC1)n1nc(C)c2sc3ccccc3c2c1=O (stereo not given)	none
C[C@@H]1CCCCO[C@@H](CN(C)S(=O)(=O)c2cn(C)cn2)[C@H](C)CN([C@@H](C)CO)C(=O)c2cc(NC(=O)C3CCCCC3)ccc2O1	S100A4 MyoIIA 116
COc1cc(C2CC(=O)Oc3c(C(CCN4CCCC(C)C4)c4ccc(N(C)C)cc4)c(OC)cc(OC)c32)cc(OC)c1OC (stereo not given)	MLL AF4-AF9 inh 39
COc1ccc(NC(=O)N2CC(=O)N3[C@H](CO)[C@H](c4ccc(Br)cc4)[C@H]3C2)cc1	none (no result: RAD54 inh)
CO[C@H]1CN(C)C(=O)c2cc(NS(C)(=O)=O)ccc2OC[C@H](C)N(S(C)(=O)=O)C[C@H]1C	none
O=S(=O)(CCN1C=CC(C(F)(F)F)=NCC1)c1ccc(F)cc1	none
C[C@@H]1CN([C@H](C)CO)C(=O)c2cc(N(C)C)ccc2O[C@@H](C)CCCCO[C@@H]1CN(C)C(=O)NC1CCCCC1	S100A4 MyoIIA 104
CCCCn1c(N)c(N(CCC(C)C)C(=O)COC(=O)c2sccc2C)c(=O)[nH]c1=O	none
C[C@H]1CN([C@@H](C)CO)C(=O)Cc2cc(NS(=O)(=O)c3cccs3)ccc2O[C@H]1CN(C)S(=O)(=O)c1ccc(F)cc1	none (no result: RAD54 inh)
Cc1ccc(NCc2nnc(SCC(=O)NNC(=O)Cc3ccccc3)n2C)cc1	Xi reactivation 21
Cc1c(C(=O)N(Cc2ccc(N(C)C)cc2)C2CCS(=O)(=O)C2)oc2ccccc12 (stereo not given)	MLL AF4-AF9 inh 61 (no result: RAD54 inh)
C[C@H](CO)N1C[C@H](C)[C@H](CN(C)Cc2ccc(C(F)(F)F)cc2)OCCCC[C@H](C)Oc2ccc(NC(=O)C3CCCCC3)cc2C1=O	none (no result: RAD52 inh, MLL AF4-AF9 inh, Casp6 inh, S100A4 MyoIIA)
C[C@@H]1CCCCO[C@H](CN(C)C(=O)Nc2ccc(C(F)(F)F)cc2)[C@H](C)CN([C@@H](C)CO)C(=O)c2cc(N(C)C)ccc2O1	RAD52 inh 78
O=C(CSc1nc2ccccc2o1)N/N=C/c1ccccc1	none (no result: RAD52 inh, MLL AF4-AF9 inh, Casp6 inh, S100A4 MyoIIA)
O=C(O)c1cc(-c2ccco2)nn1-c1cccc(Cl)c1	Casp6 inh 45.6 (no result: RAD54 inh)
N/C(=N\C(=S)Nc1ccccc1)c1ccccc1	MLL AF4-AF9 inh 43
Cc1c(Cl)cnn1CC(=O)NC1C(=O)N2C(C(=O)O)=C(CSc3nnnn3C)CSC12 (stereo not given)	none (no result: RAD54 inh, Casp6 inh)
O=c1nc2ccc(Cl)cn2c2ccc(S(=O)(=O)N3CCOCC3)cc12	none (no result: Xi reactivation)
Cc1ccc2oc(C(=O)N(Cc3ccc(N(C)C)cc3)CC3CCCO3)c(C)c2c1 (stereo not given)	MLL AF4-AF9 inh 28
COCC(=O)N1[C@@H](CO)[C@H](c2ccccc2)C12CN(C(=O)c1cccnc1)C2	none (no result: RAD52 inh, RAD54 inh, MLL AF4-AF9 inh, Casp6 inh, S100A4 MyoIIA)
Cc1oc(-c2ccccc2Cl)nc1CSCC(=O)NC1CC1	none (no result: RAD52 inh, MLL AF4-AF9 inh, Casp6 inh, Xi reactivation, S100A4 MyoIIA)
Cc1ccc2c(nc3s/c(=C\c4ccc(-c5ccccc5C(=O)O)o4)c(=O)n32)c1C	S100A4 MyoIIA 85
C[C@@H]1CCCCO[C@@H](CN(C)Cc2ccc3c(c2)OCO3)[C@H](C)CN([C@H](C)CO)C(=O)c2cc(NC(=O)C3CCCCC3)ccc2O1	none
C[C@H]1CCCCO[C@H](CN(C)CC2CC2)[C@@H](C)CN([C@@H](C)CO)C(=O)c2cc(NC(=O)Nc3ccc4c(c3)OCO4)ccc2O1	MLL AF4-AF9 inh 34.6
FC(F)(F)c1ccc(Cl)c(-n2c(-c3cc(-c4ccco4)[nH]n3)n[nH]c2=S)c1	Casp6 inh 69 (no result: MLL AF4-AF9 inh)
